In paper PMC4306959 (Scientific Reports, 2015):

Legend:
JNK2 = settings: cited from earlier work
JNK3 = settings: cited from earlier work
JNK3α1L144I = JNK3α1L144I (Homo sapiens, UniProt P53779, L144I); experiment: HTRF enzyme inhibition assay, JNK3 L144I mutant; assay type: biochemical; settings: read-out: Km value of ATP for JNK3 L144I
Procedure, shortened: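 Human JNK3 39–402 L144I, made by PCR mutagenesis and expressed like WT, activated for 2 h at 30°C with MKK4/MKK7 (100 nM each) in HEPES pH 7.5, MgCl2, DTT, 200 μM ATP; activation checked by MS and Western. HTRF at 0.75 nM enzyme, 0.5 μM biotinylated FL-ATF-2, 1.25 μM ATP, 1 h. Top concentration 10,000 nM.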

Sequence of JNK3α1L144I (P53779 39-402 L144I): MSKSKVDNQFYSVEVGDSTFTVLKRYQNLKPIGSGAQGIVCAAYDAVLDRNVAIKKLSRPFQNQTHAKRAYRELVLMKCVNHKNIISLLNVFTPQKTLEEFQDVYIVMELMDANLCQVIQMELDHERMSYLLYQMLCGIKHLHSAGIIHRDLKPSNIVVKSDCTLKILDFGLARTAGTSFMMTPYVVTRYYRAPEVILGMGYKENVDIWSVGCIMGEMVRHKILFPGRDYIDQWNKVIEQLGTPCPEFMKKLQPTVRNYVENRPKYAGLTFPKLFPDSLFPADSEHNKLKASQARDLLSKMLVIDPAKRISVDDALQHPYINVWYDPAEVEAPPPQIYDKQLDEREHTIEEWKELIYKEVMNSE

Row | Structure (SMILES) | Selectivity for JNK2 compared to JNK1 (JNK2) [fold] | Selectivity for JNK3 compared to JNK1 (JNK3) [fold] | Km (JNK3α1L144I) [µM]
1 | Cn1c(NC[C@@H](N)Cc2ccccc2)nc(-c2ccncc2)c(-c2ccc3ccccc3c2)c1=O [AMG-548] | 294 | 188 | 
2 | Nc1ncnc2c1ncn2[C@@H]1O[C@H](COP(=O)(O)OP(=O)(O)OP(=O)(O)O)[C@@H](O)[C@H]1O [ATP] |  |  | 2.9
